High-throughput results as filed in PubChem BioAssay.
The list is not random: actives were taken first. Their share in the collection is about 2.3%.
TRPC4 potent = TRPC4 (mouse) allosteric potentiation; B-score at 10 µM; HEK293 TRPC4beta/mu-opioid, DAMGO EC20, Fluo-4 Ca2+ flux; active compounds read high; Q9QUQ5; actives 0.42% (n = 310,000);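 active means B-score of calcium response area above 5 SD of library B-scores, with initial fluorescence ratio within 5 SD of library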
Target sequence (Q9QUQ5 whole entry, looked up): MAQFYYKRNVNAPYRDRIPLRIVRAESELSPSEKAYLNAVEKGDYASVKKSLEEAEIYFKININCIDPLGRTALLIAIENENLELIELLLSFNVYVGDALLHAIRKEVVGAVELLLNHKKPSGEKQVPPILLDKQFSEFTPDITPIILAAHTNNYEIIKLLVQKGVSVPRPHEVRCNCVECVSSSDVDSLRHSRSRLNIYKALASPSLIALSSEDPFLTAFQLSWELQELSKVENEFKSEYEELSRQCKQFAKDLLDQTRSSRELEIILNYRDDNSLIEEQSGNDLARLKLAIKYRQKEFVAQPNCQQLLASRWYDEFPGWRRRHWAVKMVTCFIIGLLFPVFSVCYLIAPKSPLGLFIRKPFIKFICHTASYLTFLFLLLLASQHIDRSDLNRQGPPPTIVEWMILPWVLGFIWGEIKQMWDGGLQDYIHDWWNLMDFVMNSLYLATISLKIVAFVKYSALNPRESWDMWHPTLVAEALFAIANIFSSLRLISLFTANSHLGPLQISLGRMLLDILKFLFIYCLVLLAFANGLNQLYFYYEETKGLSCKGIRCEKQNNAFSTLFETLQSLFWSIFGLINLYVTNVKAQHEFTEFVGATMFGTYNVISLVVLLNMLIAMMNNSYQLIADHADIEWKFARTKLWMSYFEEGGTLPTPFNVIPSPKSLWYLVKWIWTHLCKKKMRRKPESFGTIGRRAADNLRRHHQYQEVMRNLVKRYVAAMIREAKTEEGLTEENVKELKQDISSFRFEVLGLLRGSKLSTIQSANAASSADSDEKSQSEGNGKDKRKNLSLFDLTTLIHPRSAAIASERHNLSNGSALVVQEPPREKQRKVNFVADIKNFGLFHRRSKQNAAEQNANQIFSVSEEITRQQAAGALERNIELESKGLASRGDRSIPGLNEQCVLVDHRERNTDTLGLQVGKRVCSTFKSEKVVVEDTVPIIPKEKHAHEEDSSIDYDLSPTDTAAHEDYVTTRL
TRPC6 inhibitor = blocks the mouse TRPC6 cation channel; actives 1.1% (n = 310,000); Q61143; AID 2553; B-score at 10 µM; HEK293-TRPC6, membrane potential dye, ACh-evoked depolarization; active compounds read low;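 active means B-score under library mean minus 3 SD, initial fluorescence not abnormally high, positive integrated signal ratio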;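 further: B-score derived from integrated fluorescence ratio over the kinetic read; more negative B-score means stronger inhibition of depolarization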
TRPC6 act = activates the mouse TRPC6 cation channel; HEK293-TRPC6 membrane potential dye fluorescence; active compounds read high; B-score at 10 µM; actives 0.13% (n = 310,000); AID 2550;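 active means B-score of the integrated fluorescence ratio above library mean plus 3 SD, and starting fluorescence ratio within library mean plus 5 SD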;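 further: higher score means more depolarization so channel activation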
TRPC4 act = TRPC4 (mouse) channel activation; AID 2237; B-score at 10 µM; actives 0.49% (n = 310,000); HEK293 TRPC4beta/mu-opioid, Fluo4 calcium fluorescence; active compounds read high;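 active means B-score above 5 SD of library B-scores, and initial fluorescence ratio not above library mean plus 5 SD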;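 further: positive B-score marks a calcium rise read as TRPC4 activation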
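Assay system: HEK293 stable line with TRPC4beta plus mu-opioid receptor. Times: dye 45 min RT, read 110 s. Measured by: kinetic Fluo4 calcium fluorescence. Measure: B score of integrated ratio. Controls: assay buffer as low control, maximal DAMGO as high control.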
TRPC4 block = blocks the mouse TRPC4 cation channel; AID 2247; B-score at 10 µM; HEK293 TRPC4beta/mu-opioid, DAMGO-evoked Fluo4 calcium flux; active compounds read low; Q9QUQ5; actives 0.39% (n = 300,000);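 active means B-score over 3 SD under the library average, no early fluorescence shift, positive overall ratio signal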
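Assay system: HEK293 cells with stable TRPC4beta plus mu-opioid receptor expression. Dosing: single dose. Measured by: Fluo4 Ca2+ flux fluorescence. Also added: DAMGO in two steps, submaximal then maximal. Read-out: B score from integrated Fluo4 fluorescence ratio.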
TRPC4 spec 2 = second check of whether TRPC6 inhibitors also affect mouse TRPC4; AID 2776; inhibition, % at 10 µM; shares compounds with TRPC6 inhibitor; actives 42% (n = 920); HEK293 TRPC4/MOR, membrane potential dye fluorescence; channel activated by saturating DAMGO dose;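 active means compounds whose fluorescence signal differed from control wells by over 3 SD, either direction, in both duplicate plates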
TRPC4 spec = selectivity of TRPC6 inhibitors: effect on mouse TRPC4. HEK293 TRPC4/mu-opioid, membrane potential fluorescence. activity change, negative = inhibition, % at 10 µM. shares compounds with TRPC6 inhibitor. actives 61% (n = 920);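 active means rise or fall in signal beyond 3 SD of buffer-only wells in both replicate plates, either sign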;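 further: integrated kinetic ratio of fluorescence range over baseline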
HEK293 MPD ctr 2-1 = parental HEK293 nonspecific activity of TRPC6 inhibitors, second screen; AID 2779; signal change vs control, % at 10 µM; shares compounds with TRPC6 inhibitor; parental HEK293 membrane potential dye fluorescence; maximal acetylcholine challenge after compound addition; actives 31% (n = 920);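 active means membrane potential signal moving either way by over 3 SD of the maximum-effect control, in both duplicate plates, meaning non-specific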
HEK293 MPD ctr-1 = checks TRPC6 inhibitor effects in parental HEK293 cells; shares compounds with TRPC6 inhibitor; parental HEK293 membrane potential dye fluorescence; membrane potential signal change, % at 10 µM; actives 60% (n = 920);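 active means membrane potential signal shifting up or down by more than 3 SD of buffer-only wells, on both duplicate plates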
HEK293 MPD ctr-2 = checks TRPC6 modulator effects in parental HEK293 cells | shares compounds with TRPC6 inhibitor | membrane potential signal change, % at 10 µM | actives 51% (n = 2,400) | membrane potential dye fluorescence;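 active means membrane potential signal moves up or down beyond 5 SD from buffer-only wells, on both duplicate plates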
HEK293 MPD ctr 2-2 = second counter-screen for TRPC6 modulators: effect in parental HEK293 cells; actives 14% (n = 2,400); shares compounds with TRPC6 inhibitor; membrane potential dye fluorescence; after compound, maximal acetylcholine stimulation; inhibition, % at 10 µM;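 active means membrane potential signal drops by more than 5 SD from the mean control signal, in both duplicate plates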
TRPC4 ctr mod = selectivity of TRPC6 modulators against mouse TRPC4 | shares compounds with TRPC6 inhibitor | HEK293 TRPC4/mu-opioid, membrane potential fluorescence | percent change from control (negative = decrease, positive = increase), % at 10 µM | actives 69% (n = 2,400) | AID 488927;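 active means membrane potential signal moved up or down beyond 5 SD of buffer control wells, in both duplicate plates, actives on both sides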
TRPC4 ctr inh 2 = second selectivity test of TRPC6 modulators against mouse TRPC4 | shares compounds with TRPC6 inhibitor | HEK293 TRPC4/mu-opioid, membrane potential dye fluorescence; stimulated with maximal-effect DAMGO | inhibition, % at 10 µM | actives 55% (n = 2,400);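 active means drop in membrane potential signal beyond 5 SD of the control wells in both duplicate plates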;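 further: TRPC4 counter screen for TRPC6 hits run under conditions tuned for TRPC6 not TRPC4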
TRPC6 block conf = confirmation of mouse TRPC6 inhibitors. inhibition, % at 10 µM. HEK293-TRPC6, membrane potential dye, ACh-evoked depolarization. shares compounds with TRPC6 inhibitor. actives 43% (n = 3,300);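 active means fluorescence ratio falls more than 5 SD below the full-stimulation control mean, in both duplicate runs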;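 further: integrated fluorescence ratio of peak minus minimum over baseline after agonist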
TRPC6 act conf = confirmation of mouse TRPC6 activators | shares compounds with TRPC6 inhibitor | actives 11% (n = 2,800) | AID 488961 | activation, % at 10 µM | HEK293-TRPC6 membrane potential dye fluorescence, FDSS;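 active means ratio signal rise beyond 5 SD above unstimulated control wells' mean, seen in both duplicate runs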
Each line names hits and unclear results; the compound was inactive in the other large screens (follow-up assays come after a bar, where shown).

O=[N+]([O-])c1ccc(NC(=S)NCCc2ccc(F)cc2)cc1	TRPC6 inhibitor -5.27 | HEK293 MPD ctr-2 inactive | HEK293 MPD ctr 2-2 inactive | TRPC4 ctr mod inactive | TRPC4 ctr inh 2 61.5% | TRPC6 block conf inactive | TRPC6 act conf inactive
CCCc1[nH]nc2c1C(Cc1ccccc1)C(C#N)=C(N)O2 (stereo not given)	none
Cc1nn2c(NCCN(C)C)c3c(nc2c1-c1ccccc1)CCCC3	TRPC6 inhibitor -7.3 | HEK293 MPD ctr-2 -192% | HEK293 MPD ctr 2-2 inactive | TRPC4 ctr mod -36% | TRPC4 ctr inh 2 52% | TRPC6 block conf 48% | TRPC6 act conf inactive
CCCN(c1ccccc1F)S(=O)(=O)c1cc(-c2cc(C)no2)ccc1OC	none
CCCCn1c(SCC(=O)N2CCCc3ccccc32)nc2c1c(=O)n(C)c(=O)n2C	none
O=C(CN1CCCC1)N1CCCc2c1c(=O)oc1ccc(OCc3ccccc3)cc21	TRPC6 inhibitor -6.51 | HEK293 MPD ctr-2 inactive | HEK293 MPD ctr 2-2 inactive | TRPC4 ctr mod inactive | TRPC4 ctr inh 2 70.5% | TRPC6 block conf inactive | TRPC6 act conf inactive
O=C(CN1CCN(c2ccccc2F)CC1)NC(=O)NCc1ccccc1	TRPC6 inhibitor -5.14 | HEK293 MPD ctr-2 inactive | HEK293 MPD ctr 2-2 inactive | TRPC4 ctr mod inactive | TRPC4 ctr inh 2 inactive | TRPC6 block conf inactive | TRPC6 act conf inactive
COc1ccc(CCN2CC(C(=O)NCC(=O)Nc3ccc(F)c(F)c3)CC2=O)cc1OC (stereo not given)	none
Cc1ccc2sc(NNC(=O)C3=COCCO3)nc2c1C	none
Cc1cc(C)n2nc(C(=O)N/N=C/c3ccco3)nc2n1	TRPC6 inhibitor -6.56 | HEK293 MPD ctr-2 -275.0% | HEK293 MPD ctr 2-2 inactive | TRPC4 ctr mod -50.0% | TRPC4 ctr inh 2 32.5% | TRPC6 block conf inactive | TRPC6 act conf inactive
CC(=O)Nc1cccc(C(=O)OCC(=O)NNC(=O)c2ccc([N+](=O)[O-])cc2)c1	none
CCc1cccc(OCCCCNCCCOC)c1	none
CC(=O)Nc1ccc(Nc2cc(C)nc3ccccc23)cc1	none
COCCNC(=S)Nc1ccc2nc(N3CCCC3)cc(C)c2c1	TRPC6 inhibitor -6.2 | HEK293 MPD ctr-2 -135% | HEK293 MPD ctr 2-2 82% | TRPC4 ctr mod -26% | TRPC4 ctr inh 2 40% | TRPC6 block conf 71% | TRPC6 act conf inactive
CCOc1ccc2nc(NC(=O)CSc3nc(-c4ccccc4)c(C#N)c(=O)[nH]3)sc2c1	TRPC6 act 11.6 | HEK293 MPD ctr-2 inactive | HEK293 MPD ctr 2-2 inactive | TRPC4 ctr mod 19.5% | TRPC4 ctr inh 2 inactive | TRPC6 block conf inactive | TRPC6 act conf 36.5%
O=C(NNC(=S)NC(=O)c1ccccc1[N+](=O)[O-])c1ccccc1[N+](=O)[O-]	none
CCOc1c(Cl)cc(CNC(C)(C)CC(C)(C)C)cc1OC	TRPC6 inhibitor -5.1 | HEK293 MPD ctr-2 176% | HEK293 MPD ctr 2-2 86% | TRPC4 ctr mod 36% | TRPC4 ctr inh 2 75% | TRPC6 block conf 63%
CCN(CC)CCSc1nnc(Nc2ccccc2)n1-c1ccccc1	TRPC6 inhibitor -7.76 | TRPC4 spec 2 inactive | TRPC4 spec 2.4% | HEK293 MPD ctr 2-1 inactive | HEK293 MPD ctr-1 3.4% | TRPC6 block conf inactive | TRPC6 act conf inactive
CN1CCc2c(sc3c2c(=O)n(-c2ccc(Cl)cc2)c2nncn32)C1	TRPC6 inhibitor -5.1 | HEK293 MPD ctr-2 -106% | HEK293 MPD ctr 2-2 inactive | TRPC4 ctr mod -21% | TRPC4 ctr inh 2 inactive | TRPC6 block conf inactive | TRPC6 act conf inactive
COc1ccc(CC(=O)Nc2cc(Cl)ccc2N2CCCC2)cc1	none
O=C1C(CSCc2ccccc2)NC(=S)N1c1ccccc1 (stereo not given)	none
C[n+]1ccc(/C=N/Nc2nc(Cl)c(C#N)c(Cl)c2Cl)cc1	TRPC6 inhibitor -7.6 | TRPC4 spec 2 66% | TRPC4 spec inactive | HEK293 MPD ctr 2-1 -108% | HEK293 MPD ctr-1 inactive | TRPC6 block conf 62% | TRPC6 act conf inactive
CN(C)S(=O)(=O)N1CCN(C(=O)c2ccccc2Cl)CC1	TRPC6 inhibitor -5 | HEK293 MPD ctr-2 inactive | HEK293 MPD ctr 2-2 inactive | TRPC4 ctr mod inactive | TRPC4 ctr inh 2 inactive | TRPC6 block conf inactive | TRPC6 act conf inactive
Cc1cccc(C(=O)NNC2=C(C(=O)C(F)(F)F)CCC2)c1O	TRPC6 inhibitor -7.6 | TRPC4 spec 2 inactive | TRPC4 spec -12% | HEK293 MPD ctr 2-1 inactive | HEK293 MPD ctr-1 -190% | TRPC6 block conf inactive | TRPC6 act conf inactive
CCn1ccnc1CN1CCC(n2nccc2NC(=O)CCc2ccccc2)CC1	none
CCC1(C)Cc2c(sc3nc(SC)[nH]c(=S)c23)CO1 (stereo not given)	none
COc1ccc(-c2[nH]n(-c3ccc([N+](=O)[O-])cc3)c(=O)c2C=NCCN2CCNCC2)cc1	TRPC6 inhibitor -6.54 | HEK293 MPD ctr-2 -227.0% | HEK293 MPD ctr 2-2 inactive | TRPC4 ctr mod -42.5% | TRPC4 ctr inh 2 50.5% | TRPC6 block conf 50.5% | TRPC6 act conf inactive
